Source: PubChem
Mac1 fbg enh – enhancers of human CD11b/CD18 binding to fibrinogen; AID 1499; K562 CD11b/CD18 adhesion to fibrinogen, ATPlite luminescence; activation, % at 10 µM; P05107+P11215; hit rate 0.07% among 93,000;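 active = 10 µM primary screen giving 50% or more activity, confirmed by 40% or more on retest at that dose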
CD11b adhes inh – blocks human CD11b/CD18 adhesion to fibrinogen. P05107+P11215. K562 CD11b/CD18 adhesion to fibrinogen, ATPlite luminescence; Mn2+ added to activate the integrin. inhibition, % at 10 µM. hit rate 0.54% among 93,000. AID 1497;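 active = primary inhibition of 50% or more at 10 µM, then 40% or more on retest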
Ecoli WT expand – blocks growth of wild type E. coli BW25113; OD600 absorbance; growth inhibition, % at 100 µM; hit rate 0.15% among 98,000;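 active = growth inhibition above about 50% at one test dose, limit read from the data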;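 also: growth measured after 20 h incubation at 37 °C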
tolC growth inh – blocks growth of E. coli BW25113 tolC mutant; OD615; growth inhibition, % at 10 µM (by protocol); hit rate 2.2% among 65,000; AID 573;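 active = growth inhibition at or above a cutoff equal to the mean over every tested compound plus 3 SD, cut at about 60% in these data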;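 also: growth measured after 20 h incubation at 37 °C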
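Test system: tolC-deleted E. coli BW25113 | Medium: LB with kanamycin 50 µg/mL | Compound dosing: Single concentration, 10 µM final per compound | Schedule: 37 °C, 20 h exposure | Measured by: OD at 615 nm | Evaluation: Percent growth inhibition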
Each line names hits and unclear results; the compound was inactive in the other large screens. Many of the other results were omitted from the sample, so hits are more common in it than they were.

O=C(N/N=C/c1c(O)n(CCC2=CCCCC2)c(=O)[nH]c1=O)c1ccccc1	none (no result: Ecoli WT expand, tolC growth inh)
C#CCN1C(=O)C2(C(C#N)=C(N)OC(C)=C2C(=O)OCc2ccccc2)c2ccccc21 (configuration not stated)	none
CCCCN1C(=O)NC(=O)C2(Cc3c(nc4ccccn4c3=O)N3CCc4ccccc4C32)C1=O (configuration not stated)	none
CCCN(CC#CCO)CCC	none (no result: Mac1 fbg enh, CD11b adhes inh)
CCCCN1C(=O)NC(=O)C2(Cc3c(nc4c(C)cccn4c3=O)N3CCc4ccccc4C32)C1=O (configuration not stated)	tolC growth inh 98
CN1/C(=C\C=C\C2=[N+](C)c3ccc4ccccc4c3C2(C)C)C(C)(C)c2ccccc21	Ecoli WT expand 84 (no result: Mac1 fbg enh, CD11b adhes inh, tolC growth inh)
CCCCn1c(=O)c(C(=O)Nc2ccccc2S(N)(=O)=O)c(O)c2ccccc21	tolC growth inh 98
CCOC(=O)c1cncn1C(C)c1ccccc1 (configuration not stated)	none
O=c1[nH]c(=O)n(CCC2=CCCCC2)c(O)c1C=Nc1cccc(F)c1	none (no result: Mac1 fbg enh, CD11b adhes inh, tolC growth inh)
O=C1C(=O)c2ccccc2-c2ccccc21	CD11b adhes inh 60 (no result: tolC growth inh)
O=C1C2(c3ccccc3)CN3CN(C2)CC1(c1ccccc1)C3	none (no result: tolC growth inh)
Cc1nn(-c2ccccc2)c(Cl)c1C1C(C#N)=C(N)Oc2c1c(=O)oc1ccccc21 (configuration not stated)	tolC growth inh 68
ClCCNc1nc2ccc(Cl)cc2[nH]1	Ecoli WT expand 54 (no result: Mac1 fbg enh, CD11b adhes inh, tolC growth inh)
COc1ccc(-n2c(O)c(C(C)=NCCN3CCNCC3)c(=O)[nH]c2=O)cc1	none
CC(=NCc1cccnc1)c1c(O)n(-c2ccccc2C)c(=O)[nH]c1=O	none (no result: tolC growth inh)
CCCCOC(=O)C1=C(N)OC2=C(C(=O)CCC2)[C@]12C(=O)N(C)c1ccccc12	none
CCC(=Nc1ccc(OC)cc1OC)c1c(O)n(C2CCCCC2)c(=O)[nH]c1=O	tolC growth inh 77
COc1ccc(C(=O)N2CCOCC2)cc1S(=O)(=O)N1CCC(C)CC1	none
Clc1ccc(CSC(Cn2ccnc2)c2ccc(Cl)cc2Cl)cc1 (configuration not stated)	none (no result: Mac1 fbg enh, CD11b adhes inh, Ecoli WT expand)
Clc1ccc(COC(Cn2ccnc2)c2ccc(Cl)cc2Cl)cc1 (configuration not stated)	tolC growth inh 100 (no result: Mac1 fbg enh, CD11b adhes inh, Ecoli WT expand)
CCCCCCCSc1cc(OC)c(CCN(C)C)cc1OC	Ecoli WT expand 67 (no result: Mac1 fbg enh, CD11b adhes inh, tolC growth inh)
Cc1ccc(C2C(S(C)(=O)=O)=C(O)C(=O)N2c2ccccc2)cc1 (configuration not stated) (tested in a mixture with another compound)	tolC growth inh 75 (no result: Mac1 fbg enh, CD11b adhes inh)
c1ccc(-c2[nH]c[n+](CC3CO3)c2-c2ccccc2)cc1 (configuration not stated)	none (no result: Ecoli WT expand, tolC growth inh)
C1=C(CCNCc2ccccc2)CCCC1	Ecoli WT expand 94 (no result: tolC growth inh)
CC1(C)C(c2ccccc2)=NC(c2cccnc2)N1O (configuration not stated)	none
CCOC(=O)c1c(-c2ccc(OC)cc2)oc2ccc(OC(=O)N(C)C)cc12	tolC growth inh 68
CN(C)C1=NP(N(C)C)(N(C)C)=NC(c2ccccc2)=N1	none
O=C(Oc1c(Cl)cc(Cl)c2ccccc12)N1CCCCC1	CD11b adhes inh 56 (no result: tolC growth inh)
Cc1oc2ccc(OC(=O)N(C)C)cc2c1C(=O)OC(C)C	none
CCn1nc(-c2ccccc2)nc2c(=O)n(C)c(=O)nc1-2	tolC growth inh 100 (no result: Mac1 fbg enh, CD11b adhes inh)
CC1CCN(S(=O)(=O)c2ccc(NN=C(C#N)C#N)cc2)CC1	CD11b adhes inh 98 (no result: tolC growth inh)
CC(C)(C)n1c(O)c(C=Nc2ccc3c(c2)CCC3)c(=O)[nH]c1=O	tolC growth inh 82
